ChEMBL document CHEMBL1275556, “High prevalence of plasmid-mediated quinolone resistance genes qnr and aac(6')-Ib-cr in clinical isolates of Enterobacteriaceae from nine teaching hospitals in China” (2008)
In brackets after ≈: the same amount, converted by molar mass.

What was measured:
Citrobacter freundii [1] = assay: Antimicrobial activity against aac(6')-Ib-cr-positive Citrobacter freundii TJ15 harboring GyrA T83I, ParC S80I mutant, wild-type GyrB, qnrB genes by agar dilution method; assay type: functional
Method in brief: (§1)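 MICs were determined by the CLSI agar dilution method (M7-A7) and interpreted against CLSI M100-S17 breakpoints.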

Enterobacter cloacae [2] = assay: Antimicrobial activity against aac(6')-Ib-cr-negative Enterobacter cloacae GZ51 harboring qnrA gene by agar dilution method; assay type: functional
Escherichia coli [3] = assay: Antimicrobial activity against aac(6')-Ib-cr-negative Escherichia coli PU12T harboring wild-type GyrA, GyrB, ParC and qnrS genes by agar dilution method; assay type: functional; method in brief: as §1
Klebsiella pneumoniae [4] = assay: Antimicrobial activity against aac(6')-Ib-cr-positive Klebsiella pneumoniae SY26 harboring GyrA S83I, ParC S80I mutant, wild-type GyrB and qnrB genes by agar dilution method; assay type: functional
Method in brief: (§2)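 MICs were determined on clinical isolates by CLSI agar dilution (M7-A7) and interpreted against CLSI M100-S17 breakpoints.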

Citrobacter freundii [5] = assay: Antimicrobial activity against aac(6')-Ib-cr-positive Citrobacter freundii PU55 harboring GyrA T83I, ParC S80I mutant, wild-type GyrB, qnrA genes by agar dilution method; assay type: functional; method in brief: as §1
Citrobacter freundii [6] = assay: Antimicrobial activity against aac(6')-Ib-cr-negative Citrobacter freundii JN64T harboring qnrA gene by agar dilution method; assay type: functional; method in brief: as §1
Escherichia coli [7] = assay: Antimicrobial activity against aac(6')-Ib-cr-positive Escherichia coli FJ3 harboring GyrA S83L, ParC S80R mutant, wild-type GyrB and qnrB genes by agar dilution method; assay type: functional; method in brief: as §1
Enterobacter cloacae [8] = assay: Antimicrobial activity against aac(6')-Ib-cr-negative Enterobacter cloacae FJ67T harboring qnrS gene by agar dilution method; assay type: functional
Enterobacter cloacae [9] = assay: Antimicrobial activity against aac(6')-Ib-cr-negative Enterobacter cloacae SH39 harboring GyrA S83I, ParC S80I mutant, wild-type GyrB and qnrA genes by agar dilution method; assay type: functional
Klebsiella pneumoniae [10] = assay: Antimicrobial activity against aac(6')-Ib-cr-positive Klebsiella pneumoniae GZ40T harboring qnrB gene by agar dilution method
Citrobacter freundii [11] = assay: Antimicrobial activity against aac(6')-Ib-cr-positive Citrobacter freundii JS33 harboring GyrA T83I mutant, wild-type ParC, GyrB, qnrA and qnrB genes by agar dilution method; assay type: functional; method in brief: as §1
Enterobacter cloacae [12] = assay: Antimicrobial activity against aac(6')-Ib-cr-negative Enterobacter cloacae GZ51T harboring qnrA gene by agar dilution method; assay type: functional
Escherichia coli [13] = assay: Antimicrobial activity against aac(6')-Ib-cr-negative Escherichia coli PU12 harboring GyrA S83L mutant, wild-type GyrB, ParC and qnrS genes by agar dilution method; assay type: functional; method in brief: as §1
Enterobacter cloacae [14] = assay: Antimicrobial activity against aac(6')-Ib-cr-negative Enterobacter cloacae FJ61T harboring qnrS gene by agar dilution method; assay type: functional
Klebsiella pneumoniae [15] = assay: Antimicrobial activity against aac(6')-Ib-cr-negative Klebsiella pneumoniae SY22 harboring GyrA S83I, ParC S80I mutant, wild-type GyrB and qnrS genes by agar dilution method; assay type: functional; method in brief: as §1
Klebsiella pneumoniae [16] = assay: Antimicrobial activity against aac(6')-Ib-cr-positive Klebsiella pneumoniae JN132T harboring qnrB gene by agar dilution method; assay type: functional
Method in brief: (§3)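 Transconjugants were made by conjugating a qnr/aac(6')-Ib-cr donor with azide-resistant E. coli J53. Selection used Trypticase soy agar with sodium azide 150 µg/ml and sulfamethoxazole 180 µg/ml. […] MICs were read by CLSI agar dilution (M7-A7) and interpreted per M100-S17.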

Klebsiella pneumoniae [17] = assay: Antimicrobial activity against aac(6')-Ib-cr-positive Klebsiella pneumoniae JN41T harboring qnrB gene by agar dilution method; assay type: functional; method in brief: as §3
Enterobacter cloacae [18] = assay: Antimicrobial activity against aac(6')-Ib-cr-positive Enterobacter cloacae FJ63 harboring GyrA S83I, GyrA D87A, ParC S80I mutant, wild-type GyrB and qnrS genes by agar dilution method; assay type: functional
Enterobacter cloacae [19] = assay: Antimicrobial activity against aac(6')-Ib-cr-negative Enterobacter cloacae GZ47 harboring qnrB and qnrS genes by agar dilution method; assay type: functional
Citrobacter freundii [20] = assay: Antimicrobial activity against aac(6')-Ib-cr-positive Citrobacter freundii PU55T harboring wild-type GyrA, ParC, GyrB and qnrA genes by agar dilution method
Klebsiella pneumoniae [21] = assay: Antimicrobial activity against aac(6')-Ib-cr-positive Klebsiella pneumoniae WH99T harboring qnrB gene by agar dilution method; assay type: functional; method in brief: as §3
Klebsiella pneumoniae [22] = assay: Antimicrobial activity against aac(6')-Ib-cr-positive Klebsiella pneumoniae JN132 harboring GyrA S83I, ParC S80I mutant, wild-type GyrB and qnrB genes by agar dilution method; assay type: functional; method in brief: as §2
Escherichia coli [23] = assay: Antimicrobial activity against aac(6')-Ib-cr-positive Escherichia coli FJ3T harboring wild-type GyrA, ParC, GyrB and qnrB genes by agar dilution method
Klebsiella pneumoniae [24] = assay: Antimicrobial activity against aac(6')-Ib-cr-positive Klebsiella pneumoniae JN41 harboring GyrA S83I, ParC S80I mutant, wild-type GyrB and qnrB genes by agar dilution method; assay type: functional; method in brief: as §2
Citrobacter freundii [25] = assay: Antimicrobial activity against aac(6')-Ib-cr-positive Citrobacter freundii JN1 harboring GyrA T83I, ParC S80I mutant, wild-type GyrB and qnrA genes by agar dilution method; assay type: functional; method in brief: as §1
Citrobacter freundii [26] = assay: Antimicrobial activity against aac(6')-Ib-cr-positive Citrobacter freundii JS33T harboring qnrA gene by agar dilution method; assay type: functional; method in brief: as §1
Klebsiella pneumoniae [27] = assay: Antimicrobial activity against aac(6')-Ib-cr-negative Klebsiella pneumoniae SY22T harboring qnrS gene by agar dilution method; assay type: functional; method in brief: as §1
Klebsiella pneumoniae [28] = assay: Antimicrobial activity against aac(6')-Ib-cr-positive Klebsiella pneumoniae WH99 harboring wild-type GyrA, ParC, GyrB and qnrB genes by agar dilution method; assay type: functional; method in brief: as §2
Enterobacter cloacae [29] = assay: Antimicrobial activity against aac(6')-Ib-cr-negative Enterobacter cloacae WH42 harboring wild-type GyrA, ParC, GyrB and qnrA genes by agar dilution method; assay type: functional
Enterobacter cloacae [30] = assay: Antimicrobial activity against aac(6')-Ib-cr-negative Enterobacter cloacae FJ67 harboring […] and qnrS genes by agar dilution method; assay type: functional
Escherichia coli [31] = assay: Antimicrobial activity against Escherichia coli J53 harboring wild-type GyrA, ParC, GyrB genes by agar dilution method
Enterobacter cloacae [32] = assay: Antimicrobial activity against aac(6')-Ib-cr-negative Enterobacter cloacae SH39T harboring qnrA gene by agar dilution method; assay type: functional
Citrobacter freundii [33] = assay: Antimicrobial activity against aac(6')-Ib-cr-negative Citrobacter freundii JN64 harboring GyrA T83I, wild-type ParC, GyrB and qnrA genes by agar dilution method; assay type: functional; method in brief: as §1
Enterobacter cloacae [34] = assay: Antimicrobial activity against aac(6')-Ib-cr-negative Enterobacter cloacae GZ47T harboring qnrB gene by agar dilution method; assay type: functional
Klebsiella pneumoniae [35] = assay: Antimicrobial activity against aac(6')-Ib-cr-positive Klebsiella pneumoniae GZ40 harboring GyrA S83I, ParC S80I mutant, wild-type GyrB and qnrB genes by agar dilution method; assay type: functional; method in brief: as §1
Enterobacter cloacae [36] = assay: Antimicrobial activity against aac(6')-Ib-cr-negative Enterobacter cloacae WH42T harboring qnrA gene by agar dilution method; assay type: functional
Klebsiella pneumoniae [37] = assay: Antimicrobial activity against aac(6')-Ib-cr-positive Klebsiella pneumoniae SY26T harboring wild-type GyrA, ParC, GyrB and qnrB genes by agar dilution method; assay type: functional
Method in brief: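 Transconjugants were made by conjugating a qnr/aac(6')-Ib-cr donor with azide-resistant E. coli J53. MICs were read by CLSI agar dilution (M7-A7) and interpreted per M100-S17.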

Enterobacter cloacae [38] = assay: Antimicrobial activity against aac(6')-Ib-cr-negative Enterobacter cloacae FJ61 harboring GyrA S83I, GyrA D87A, ParC S80I mutant, wild-type GyrB and qnrS genes by agar dilution method; assay type: functional
Citrobacter freundii [39] = assay: Antimicrobial activity against aac(6')-Ib-cr-positive Citrobacter freundii TJ15T harboring wild-type GyrA, ParC, GyrB genes by agar dilution method; assay type: functional; method in brief: as §1
Citrobacter freundii [40] = assay: Antimicrobial activity against aac(6')-Ib-cr-positive Citrobacter freundii JN1T by agar dilution method; assay type: functional; method in brief: as §1
Enterobacter cloacae [41] = assay: Antimicrobial activity against aac(6')-Ib-cr-positive Enterobacter cloacae FJ63T harboring qnrS gene by agar dilution method; assay type: functional

## C[C@@H](O)[C@H]1C(=O)N2C(C(=O)O)=C(S[C@@H]3CN[C@H](C(=O)N(C)C)C3)[C@H](C)[C@H]12 [MEROPENEM]
Citrobacter freundii [1]
  MIC: 0.032 µg/mL (≈ 0.0834 µM)
Enterobacter cloacae [2]
  MIC: 0.064 µg/mL (≈ 0.167 µM)
Escherichia coli [3]
  MIC: 0.016 µg/mL (≈ 0.0417 µM)
Klebsiella pneumoniae [4]
  MIC: 0.125 µg/mL (≈ 0.326 µM)
Citrobacter freundii [5]
  MIC: 0.25 µg/mL (≈ 0.652 µM)
Citrobacter freundii [6]
  MIC: 0.016 µg/mL (≈ 0.0417 µM)
Escherichia coli [7]
  MIC: 0.032 µg/mL (≈ 0.0834 µM)
Enterobacter cloacae [8]
  MIC: 0.032 µg/mL (≈ 0.0834 µM)
Enterobacter cloacae [9]
  MIC: 0.125 µg/mL (≈ 0.326 µM)
Klebsiella pneumoniae [10]
  MIC: 0.016 µg/mL (≈ 0.0417 µM)
Citrobacter freundii [11]
  MIC: 0.125 µg/mL (≈ 0.326 µM)
Enterobacter cloacae [12]
  MIC: 0.016 µg/mL (≈ 0.0417 µM)
Escherichia coli [13]
  MIC: 0.016 µg/mL (≈ 0.0417 µM)
Enterobacter cloacae [14]
  MIC: 0.016 µg/mL (≈ 0.0417 µM)
Klebsiella pneumoniae [15]
  MIC: 0.016 µg/mL (≈ 0.0417 µM)
Klebsiella pneumoniae [16]
  MIC: 0.032 µg/mL (≈ 0.0834 µM)
Klebsiella pneumoniae [17]
  MIC: 0.016 µg/mL (≈ 0.0417 µM)
Enterobacter cloacae [18]
  MIC: 1 µg/mL (≈ 2.61 µM)
Enterobacter cloacae [19]
  MIC: 0.032 µg/mL (≈ 0.0834 µM)
Citrobacter freundii [20]
  MIC: 0.016 µg/mL (≈ 0.0417 µM)
Klebsiella pneumoniae [21]
  MIC: 0.016 µg/mL (≈ 0.0417 µM)
Klebsiella pneumoniae [22]
  MIC: 0.032 µg/mL (≈ 0.0834 µM)
Escherichia coli [23]
  MIC: 0.032 µg/mL (≈ 0.0834 µM)
Klebsiella pneumoniae [24]
  MIC: 0.032 µg/mL (≈ 0.0834 µM)
Citrobacter freundii [25]
  MIC: 0.125 µg/mL (≈ 0.326 µM)
Citrobacter freundii [26]
  MIC: 0.032 µg/mL (≈ 0.0834 µM)
Klebsiella pneumoniae [27]
  MIC: 0.016 µg/mL (≈ 0.0417 µM)
Klebsiella pneumoniae [28]
  MIC: 0.032 µg/mL (≈ 0.0834 µM)
Enterobacter cloacae [29]
  MIC: 0.125 µg/mL (≈ 0.326 µM)
Enterobacter cloacae [30]
  MIC: 0.032 µg/mL (≈ 0.0834 µM)
Escherichia coli [31]
  MIC: 0.016 µg/mL (≈ 0.0417 µM)
Enterobacter cloacae [32]
  MIC: 0.016 µg/mL (≈ 0.0417 µM)
Citrobacter freundii [33]
  MIC: 0.25 µg/mL (≈ 0.652 µM)
Enterobacter cloacae [34]
  MIC: 0.016 µg/mL (≈ 0.0417 µM)
Klebsiella pneumoniae [35]
  MIC: 0.125 µg/mL (≈ 0.326 µM)
Enterobacter cloacae [36]
  MIC: 0.016 µg/mL (≈ 0.0417 µM)
Klebsiella pneumoniae [37]
  MIC: 0.016 µg/mL (≈ 0.0417 µM)
Enterobacter cloacae [38]
  MIC: 0.25 µg/mL (≈ 0.652 µM)
Citrobacter freundii [39]
  MIC: 0.016 µg/mL (≈ 0.0417 µM)
Citrobacter freundii [40]
  MIC: 0.016 µg/mL (≈ 0.0417 µM)
Enterobacter cloacae [41]
  MIC: 0.064 µg/mL (≈ 0.167 µM)
